# “Also recorded” adds a separate entry of the source.
# Legend:
# [1] = Stability in warm serum; assay type: in vitro ADME, bovine; details: 100% FBS, up to 4 h
# [2] = In vivo biodistribution and clearance in SD rats; parameters: species or system Sprague-Dawley (SD) rats; details: Rat, 4 h postinjection
# In short: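 Sprague-Dawley male rats (250 to 300 g) received 40 pmol/g fluorophore in saline i.v. and were imaged with the FLARE system on surgically exposed organs. Excitation was 14 mW/cm2 of 745–779 nm light, with emission through an 800–848 nm bandpass and exposure held constant. CBR = (FL–BG)/BG was scored relative to abdominal wall. N = 5.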
# [3] = Optical property measurements in 100% FBS at 37°C; assay type: physicochemical; details: for Stokes Shift / λem / λexc / ε (extinction coefficient) / Φ (fluorescence quantum yield): 100% FBS; for ε (extinction coefficient): 50 mM HEPES pH 7.4, 37°C; for Φ (fluorescence quantum yield): ICG in DMSO as standard
# In short: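 Spectra were taken at 37°C in 100% FBS buffered with 50 mM HEPES, pH 7.4, on fiberoptic absorbance (200–1100 nm) and fluorescence (350–1000 nm) spectrometers. Excitation was a 770 nm laser diode set to 8 mW. […] Dyes available only as NHS ester were first hydrolysed to acid in 50 mM borate, pH 9.0, for 3 h.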
# [4] = In vivo biodistribution and clearance in CD-1 mice; details: for β-phase blood half-life (t1/2β): CD-1 mice, 40 pmol/g i.v.; for CBR Bl (bladder) relative to abdominal wall / CBR He/Lu (heart/lungs) relative to abdominal wall / CBR In (intestine) relative to abdominal wall / CBR Li (liver) relative to abdominal wall / CBR Re (rectum) relative to abdominal wall / CBR Sk/Mu (skin/muscle) relative to abdominal wall / CBR Sp (spleen) relative to abdominal wall / Carcass (retention) / Eliminated (from the body into urine): Mouse; for CBR Bl (bladder) relative to abdominal wall / CBR He/Lu (heart/lungs) relative to abdominal wall / CBR In (intestine) relative to abdominal wall / CBR Li (liver) relative to abdominal wall / CBR Re (rectum) relative to abdominal wall / CBR Sk/Mu (skin/muscle) relative to abdominal wall / CBR Sp (spleen) relative to abdominal wall / Carcass (retention) / Eliminated (from the body into urine) / Uptake in intestine / Uptake in kidneys / Uptake in liver: 4 h postinjection; for half-life: blood; for half-life / tissue uptake at 4 h: 40 pmol/g; for Route of elimination (renal clearance), in words: mice, 4 h
# In short: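 CD-1 male mice (25 to 30 g) received 40 pmol/g fluorophore in saline i.v. and were imaged with the FLARE system on surgically exposed organs. Excitation was 14 mW/cm2 of 745–779 nm-filtered light, with emission through an 800–848 nm bandpass and exposure and normalization held constant. ROI fluorescence and background gave CBR = (FL–BG)/BG, scored against abdominal wall. N = 5, mean ± S.D.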
# [5] = in dimethyl sulfoxide; cited from earlier work
# [6] = test system: serum proteins; assay type: in vitro ADME, bovine; details: 4 h incubation in 100% FBS
Decomposition [1] [%],CBR Bl (bladder) relative to abdominal wall [2],CBR He/Lu (heart/lungs) relative to abdominal wall [2],CBR In (intestine) relative to abdominal wall [2],CBR Li (liver) relative to abdominal wall [2],CBR Re (rectum) relative to abdominal wall [2],CBR Sk/Mu (skin/muscle) relative to abdominal wall [2],CBR Sp (spleen) relative to abdominal wall [2],Stokes Shift [3] [nm],λem [3] [nm],λexc [3] [nm],ε (extinction coefficient) [3],Φ (fluorescence quantum yield) [3] [%],CBR Bl (bladder) relative to abdominal wall [4],CBR He/Lu (heart/lungs) relative to abdominal wall [4],CBR In (intestine) relative to abdominal wall [4],CBR Li (liver) relative to abdominal wall [4],CBR Re (rectum) relative to abdominal wall [4],CBR Sk/Mu (skin/muscle) relative to abdominal wall [4],CBR Sp (spleen) relative to abdominal wall [4],Molecule,also measured
4.4,"– (–, 0 to 1)","– (–, 0 to 1)","+++ (+++, > 5)","– (–, 0 to 1)","++ (++, 2 to 5)","– (–, 0 to 1)","– (–, 0 to 1)",16,800,784,"240,000 M^-1cm^-1",16.9,"++ (++, 2 to 5)","– (–, 0 to 1)","++ (++, 2 to 5)","– (–, 0 to 1)","+++ (+++, > 5)","– (–, 0 to 1)","– (–, 0 to 1)",IRDye™800-RS carboxylic acid [RS800],"β-phase blood half-life (t1/2β) [4]: 11.2 min; Carcass (retention) [4]: 79.0 ± 4.1 %ID; Eliminated (from the body into urine) [4]: 15.5 ± 1.2 %ID; Renal filtration / renal excretion ([4]; approximate, discussion statement): ≈ 20%"
5.9,"– (–, 0 to 1)","– (–, 0 to 1)","+++ (+++, > 5)","++ (++, 2 to 5)","+ (+, 1 to 2)","– (–, 0 to 1)","– (–, 0 to 1)",15,822,807,"121,000 M^-1cm^-1",9.3,"– (–, 0 to 1)","– (–, 0 to 1)","+++ (+++, > 5)","++ (++, 2 to 5)","+ (+, 1 to 2)","– (–, 0 to 1)","– (–, 0 to 1)","CC1(C)C(/C=C/C=C/C=C/C=C2\N(CCCCS(=O)(=O)O)c3ccc4ccccc4c3C2(C)C)=[N+](CCCCS(=O)(=O)[O-])c2ccc3ccccc3c21 [ICG, indocyanine green]","Φ (fluorescence quantum yield) of calibration standard [5]: 13%; Serum protein binding (HD shift by GFC) [6]: significant HD shift; Carcass (retention) [4]: 97.1 ± 9.4 %ID; Eliminated (from the body into urine) [4]: 2.2 ± 0.9 %ID; half-life ([4]; male, CD-1, mouse, iv): 3.6 min; tissue uptake at 4 h ([4]; male, CD-1, mouse, intestine, intravenous): 62 ± 6.6 %ID/g; tissue uptake at 4 h ([4]; male, CD-1, mouse, kidneys, intravenous): 5.9 ± 1 %ID/g; tissue uptake at 4 h ([4]; male, CD-1, mouse, liver, intravenous): 27.1 ± 0.5 %ID/g; Route of elimination (renal clearance), in words [4]: undetectable in urine; half-life ([4]; mouse, intravenous): 2 to 5 min"
4.0,"+++ (+++, > 5)","– (–, 0 to 1)","+++ (+++, > 5)","+ (+, 1 to 2)","+ (+, 1 to 2)","+ (+, 1 to 2)","– (–, 0 to 1)",14,800,786,"237,000 M^-1cm^-1",14.2,"+++ (+++, > 5)","– (–, 0 to 1)","+++ (+++, > 5)","– (–, 0 to 1)","++ (++, 2 to 5)","+ (+, 1 to 2)","– (–, 0 to 1)","CC1(C)C(=CC=C2CCCC(C=CC3=[N+](CCCCCC(=O)[O-])c4ccc(S(=O)(=O)[O-])cc4C3(C)C)=C2Oc2ccc(S(=O)(=O)[O-])cc2)N(CCCCS(=O)(=O)[O-])c2ccc(S(=O)(=O)[O-])cc21.[Na+].[Na+].[Na+].[Na+] [CW800, IRDye™800-CW carboxylic acid]",Uptake in intestine [4]: 28.5 ± 7.0 %ID/g; Uptake in kidneys [4]: 7.3 ± 1.3 %ID/g; Uptake in liver [4]: 11.4 ± 0.8 %ID/g; β-phase blood half-life (t1/2β) [4]: 18.5 min; Carcass (retention) [4]: 52.4 ± 9.6 %ID; Eliminated (from the body into urine) [4]: 44.0 ± 4.6 %ID
5.5,"+++ (+++, > 5)","– (–, 0 to 1)","– (–, 0 to 1)","– (–, 0 to 1)","– (–, 0 to 1)","– (–, 0 to 1)","– (–, 0 to 1)",16,788,772,"249,000 M^-1cm^-1",15.1,"+++ (+++, > 5)","– (–, 0 to 1)","– (–, 0 to 1)","– (–, 0 to 1)","– (–, 0 to 1)","– (–, 0 to 1)","– (–, 0 to 1)",CC1(C)C(/C=C/C2=C(Oc3ccc(CCC(=O)O)cc3)C(=C/C=C3/N(CCC[N+](C)(C)C)c4ccc(S(=O)(=O)O)cc4C3(C)C)/CCC2)=[N+](CCC[N+](C)(C)C)c2ccc(S(=O)(=O)O)cc21 [ZW800-1],"Serum protein binding (HD shift by GFC) [6]: does not exhibit protein binding; also recorded: no serum protein binding; also recorded: did not adsorb to serum proteins; Carcass (retention) ([2]; not measured directly): 14.8 ± 6.5 %ID; Eliminated ([2]; not measured directly): 83.4 ± 15.9 %ID; Product of extinction coefficient and quantum yield in serum, relative to ICG ([3]; in serum): over 3 fold; Found in urine ([4]; 1 h post-injection): 51.3 ± 9.7 %ID; Uptake in intestine [4]: 0.7 ± 0.4 %ID/g; Uptake in kidneys [4]: 9.8 ± 2.2 %ID/g; Uptake in liver [4]: 0.9 ± 0.1 %ID/g; β-phase blood half-life (t1/2β) [4]: 15.1 min; Carcass (retention) [4]: 12.4 ± 3.4 %ID; Eliminated (from the body into urine) [4]: 86.0 ± 15.4 %ID; Route of elimination (renal clearance), in words [4]: exclusively cleared by the kidneys; also recorded: mostly renally cleared"
